Results from ChEMBL document CHEMBL1287672, “Synthesis of new 4-aminoquinolines and quinoline-acridine hybrids as antimalarial agents” (2010).
Values after ≈ are worked out from the molar mass of the structure shown. Active and inactive are the calls of the source. No cut-off for these calls is given here.

Tests used:
Plasmodium falciparum = test: Antimalarial activity against Plasmodium falciparum NF 54 assessed as inhibition of maturation into schizont stage after 36 to 40 hrs; format: functional
Method in brief: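 Synchronous ring-stage NF-54 parasites (5% D-sorbitol synchronization) in RPMI-1640 with 25 mM HEPES, 1% D-glucose, 0.23% sodium bicarbonate and 10% heat-inactivated human serum. Start at 1% parasitemia, 3% hematocrit. Compounds tested in duplicate wells, 37 °C, candle jar, 36–40 h. Giemsa-stained smears read by microscopy. MIC is the lowest tested concentration blocking full maturation to schizonts. Chloroquine reference.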

Plasmodium yoelii [1] = test: Antimalarial activity against chloroquine-resistant Plasmodium yoelii infected in Swiss mice (Mus musculus) assessed as mice (Mus musculus) survival at 50 mg/kg, intraperitoneal for 4 days relative to control; format: functional, organism-based; set-up: dose 50 mg/kg
Method in brief: (§1)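 Swiss mice were inoculated with 1 × 10^6 P. yoelii N-67 parasitized RBC on day 0. Groups of five were dosed once daily on days 0–3 with compound as an aqueous suspension with a few drops of Tween 80. Intraperitoneal doses were given in 0.2 mL and oral doses in 0.1 mL. The read-out was the number of mice alive on day 28.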

Plasmodium yoelii [2] = test: Antimalarial activity against chloroquine-resistant Plasmodium yoelii infected in Swiss mice (Mus musculus) assessed as suppression of parasitaemia at 50 mg/kg, intraperitoneal for 4 days relative to control; format: functional
Method in brief: (§2)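 Swiss mice were infected on day 0 with 1 × 10^6 RBC parasitized by P. yoelii N-67. Five mice per group were dosed once daily on days 0–3 with a Tween 80 aqueous suspension, given ip in 0.2 mL or orally in 0.1 mL. Parasitemia was read from thin Giemsa smears on day 4. Suppression was calculated from group means as [(C − T)/C] × 100 against untreated controls.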

Plasmodium yoelii [3] = test: Antimalarial activity against chloroquine-resistant Plasmodium yoelii infected in Swiss mice (Mus musculus) assessed as mice (Mus musculus) survival at 100 mg/kg, peroral for 4 days relative to control; format: functional, organism-based; set-up: dose 100 mg/kg; method in brief: as §1
Plasmodium yoelii [4] = test: Antimalarial activity against chloroquine-resistant Plasmodium yoelii infected in Swiss mice (Mus musculus) assessed as suppression of parasitaemia at 25 mg/kg, intraperitoneal for 4 days relative to control; format: functional; method in brief: as §2
Plasmodium yoelii [5] = test: Antimalarial activity against chloroquine-resistant Plasmodium yoelii infected in Swiss mice (Mus musculus) assessed as suppression of parasitaemia at 100 mg/kg, peroral for 4 days relative to control; format: functional; conditions: route oral; method in brief: as §2
Plasmodium yoelii [6] = test: Antimalarial activity against chloroquine-resistant Plasmodium yoelii infected in Swiss mice (Mus musculus) assessed as mice (Mus musculus) survival at 25 mg/kg, intraperitoneal for 4 days relative to control; format: functional, organism-based; set-up: dose 25 mg/kg; method in brief: as §1

Compound | MIC (Plasmodium falciparum) [µg/mL] | other results
Clc1ccc2c(NCCN3CCc4ccccc4C3)ccnc2c1 | 2 (≈ 5.92 µM) | –
Cc1ccc([N+](=O)[O-])c(N2CCN(CCNc3ccnc4cc(Cl)ccc34)CC2)c1 | 10 (≈ 23.5 µM) | –
N#CC1(c2ccccc2)CCN(CCCNc2ccnc3cc(Cl)ccc23)CC1 | 2 (≈ 4.94 µM) | –
Clc1ccc2c(NCCCN3CCc4ccccc4C3)ccnc2c1 | 0.031 (≈ 0.0881 µM) | Activity (Plasmodium yoelii [1]): inactive; Activity (Plasmodium yoelii [2]): 100%
N#CC1(c2ccccc2)CCN(CCNc2ccnc3cc(Cl)ccc23)CC1 | 10 (≈ 25.6 µM) | –
Clc1ccc2c(NCCN3CCN(c4ccccn4)CC3)ccnc2c1 | 10 (≈ 27.2 µM) | –
O=[N+]([O-])c1ccccc1N1CCN(CCNc2ccnc3cc(Cl)ccc23)CC1 | 10 (≈ 24.3 µM) | –
O=[N+]([O-])c1cccnc1N1CCN(CCCNc2ccnc3cc(Cl)ccc23)CC1 | 10 (≈ 23.4 µM) | –
COc1ccc2nc3cc(Cl)ccc3c(NCCCN3CCN(c4ccnc5cc(Cl)ccc45)CC3)c2c1 | 1 (≈ 1.83 µM) | –
O=[N+]([O-])c1ccccc1N1CCN(CCCNc2ccnc3cc(Cl)ccc23)CC1 | 10 (≈ 23.5 µM) | –
COc1ccc2nc3cc(Cl)ccc3c(NCCN3CCN(c4ccnc5cc(Cl)ccc45)CC3)c2c1 | 1 (≈ 1.88 µM) | –
CCN(CC)CCCC(C)Nc1ccnc2cc(Cl)ccc12 (configuration not stated) [CHLOROQUINE] | 0.125 (≈ 0.391 µM) | –
Cc1ccc([N+](=O)[O-])c(N2CCN(CCCNc3ccnc4cc(Cl)ccc34)CC2)c1 | 10 (≈ 22.7 µM) | –
COc1ccc2nc3cc(Cl)ccc3c(Nc3cccc(Nc4ccnc5cc(Cl)ccc45)c3)c2c1 | 0.25 (≈ 0.489 µM) | Activity (Plasmodium yoelii [1]): inactive; Activity (Plasmodium yoelii [2]): 100%
COc1ccc2nc3cc(Cl)ccc3c(Nc3ccc(Nc4ccnc5cc(Cl)ccc45)cc3)c2c1 | 0.5 (≈ 0.978 µM) | –
Clc1ccc2c(NCCCN3CCN(c4ccccn4)CC3)ccnc2c1 | 0.125 (≈ 0.327 µM) | Activity (Plasmodium yoelii [1]): Active; Activity (Plasmodium yoelii [3]): Active; Activity (Plasmodium yoelii [4]): 100%; Activity (Plasmodium yoelii [2]): 100%; Activity (Plasmodium yoelii [5]): 100%; Activity (Plasmodium yoelii [6]): Active
O=[N+]([O-])c1cccnc1N1CCN(CCNc2ccnc3cc(Cl)ccc23)CC1 | 10 (≈ 24.2 µM) | –
